Compounds with a hit are over-represented: about 2.1% of the library has one in this group of screens.
ERp5 block = inhibitors of human ERp5 | Q15084 | actives 0.05% (n = 350,000) | inhibition, % at 9.99 µM | ERp5 insulin aggregation, absorbance 650 nm, 90 min;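 active means mean replicate inhibition above about 25%, with every replicate also reaching it, limit read from the data, passing the limit was not always enough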
MLL AF4-AF9 inh = inhibitors of human MLL-AF4/AF9 interaction | inhibition, % at 10 µM | AlphaScreen, biotin-AF4 peptide binding to FLAG-AF9 | AID 651704 | actives 0.47% (n = 350,000);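 active means every replicate reaching a set inhibition limit, whatever the replicate mean, cut at about 25% in these data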
Target sequence (P42568 whole entry, looked up): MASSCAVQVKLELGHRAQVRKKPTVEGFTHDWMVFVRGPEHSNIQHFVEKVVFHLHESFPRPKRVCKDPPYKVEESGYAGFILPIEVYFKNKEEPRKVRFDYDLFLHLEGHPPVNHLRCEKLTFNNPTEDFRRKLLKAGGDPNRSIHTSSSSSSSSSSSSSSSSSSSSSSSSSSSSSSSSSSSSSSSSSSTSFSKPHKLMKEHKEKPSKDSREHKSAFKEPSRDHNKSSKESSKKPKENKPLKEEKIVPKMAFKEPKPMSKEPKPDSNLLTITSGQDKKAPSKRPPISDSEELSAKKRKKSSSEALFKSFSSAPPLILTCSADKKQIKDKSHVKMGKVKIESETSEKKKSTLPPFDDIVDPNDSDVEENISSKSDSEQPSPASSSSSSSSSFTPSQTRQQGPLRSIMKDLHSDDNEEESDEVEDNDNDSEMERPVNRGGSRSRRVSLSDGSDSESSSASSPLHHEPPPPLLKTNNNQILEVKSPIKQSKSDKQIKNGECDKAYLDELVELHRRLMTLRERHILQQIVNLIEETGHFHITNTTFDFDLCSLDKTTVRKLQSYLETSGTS
FGF22 binding-1 = FGF22 (human) thermal shift binding | activity (Tm shift, normalised), % at 9.99 µM | actives 1.5% (n = 340,000) | recombinant FGF22 thermal shift, SYPRO orange fluorescence; percent of sucrose octasulfate shift, DMSO zero | Q9HCT0 | AID 651658;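 active means mean Tm shift, scaled 0 neutral to 100 positive control, at about 1.3% or above, every replicate too, limit read from the data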
PDI inh = inhibitors of human protein disulfide isomerase; P07237; PDI insulin aggregation turbidity, A650, 90 min; inhibition, % at 10 µM; actives 0.052% (n = 350,000); AID 588391;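 active means mean inhibition across replicates of 30% or more, whatever share of single replicates reach that level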
FN deposit inh = fibronectin deposition inhibition; AH1F fibroblasts, Alexa488-fibronectin deposition fluorescence, overnight; inhibition, % at 12.6 µM; actives 0.086% (n = 350,000); AID 743247;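 active means mean inhibition across replicates of 30% or more, regardless of how many single replicates reach that level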
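test system = AH1F fibroblasts assembling fluorescent fibronectin matrix | quantity = 10000 AH1F cells per well | buffer or medium = DMEM plus 2% serum, read in PBS | doses = single dose, pinned | incubation = 1 h cell attachment, overnight exposure to compound and label | detection = fluorescence at 485 nm excitation, 525 nm emission | read-out basis = inhibition from reduced deposited-fibronectin fluorescence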
ARNT-TACC3 inh = disrupts binding between human ARNT and TACC3. actives 0.66% (n = 390,000). Q9Y6A5. AlphaScreen His-ARNT PAS-B/GST-TACC3 binding, luminescence; TACC3 fragment carries E629A point mutation. inhibition, % at 9.99 µM;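 active means mean inhibition of replicates at least 50% and at least half of replicates each reaching 50%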
FGF22 binding-2 = binders of human FGF22 by thermal shift; actives 2% (n = 1,000); thermal shift activity, °C (ΔTm) at 38 µM; recombinant FGF22 thermal shift, SYPRO orange fluorescence; shares compounds with FGF22 binding-1;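 active means fitted rise in melting shift crosses a set limit at or below the top valid dose tested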
SYPRO no-protein = counter-screen for FGF22 binders: compound-only thermal shift, no protein. AID 743019. actives 2% (n = 1,000). compound-only SYPRO orange thermal shift counter-screen. shares compounds with FGF22 binding-1. AC50, µM (highest dose often 38 µM);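 active means rising signal whose fitted curve reaches the 0.54 level within the top valid dose, showing a melting point, actives reach about 13 µM in these data; inactive means the rest, including activity in the opposite direction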; further: value is where the raw curve crosses a fixed level and not half-maximal
Numbers stand for hits; . = inactive; / = no result shown; ! = a repeat was not active.

SMILES	ERp5 block	MLL AF4-AF9 inh	FGF22 binding-1	PDI inh	FN deposit inh	ARNT-TACC3 inh	FGF22 binding-2	SYPRO no-protein
CCCNC(=O)N1CC2(C1)[C@H](c1ccccc1)[C@@H](CO)N2Cc1ccccc1	.	.	.	/	.	/	/	/
CO[C@H](CN(C)S(=O)(=O)c1cccc(Cl)c1)[C@H](C)CN([C@@H](C)CO)S(=O)(=O)c1cccc(Cl)c1	.	.	1.8	/	.	.	.	.
CSc1ncccc1C(=O)Nc1ccc(S(=O)(=O)N2CCCC2)cc1	.	.	1.6	.	.	.	.	.
COCCNC(=O)c1cccc2c(-c3cnn(C)c3)coc12	.	.	2.4	.	.	/	.	.
CN(C)c1ccc(/C=C(\C#N)c2ccccc2)cc1	/	/	/	.	/	.	/	/
C[C@@H]1CN([C@@H](C)CO)C(=O)c2cc(NC(=O)Nc3cccc4ccccc34)ccc2O[C@H]1CN(C)S(=O)(=O)c1cn(C)cn1	.	.	.	/	/	.	/	/
CC(C)NC(=O)N[C@@H]1CC[C@H](CCNC(=O)C2CCCC2)O[C@@H]1CO	/	.	/	/	.	/	/	/
CCCCCc1cc(=O)oc2c(C(CCN3CCCC(C)C3)c3ccc(N(C)C)cc3)c(OC)cc(OC)c12 (stereo not given)	/	/	/	.	/	.	/	/
Cc1cc(C)cc(NC(=O)CN2C(=O)NC(Cc3c[nH]c4ccccc34)C2=O)c1 (stereo not given)	.	.	1.6	.	.	/	/	.
CC(=NNC(=S)Nc1cccc(C)c1)c1ccccn1	.	.	.	.	.	.	/	/
COc1cccc(NC(=O)N(C)C[C@H]2Oc3cc(-c4ccccc4F)ccc3S(=O)(=O)N([C@@H](C)CO)C[C@@H]2C)c1	.	.	.	/	.	.	/	/
C[C@H](CO)N1C[C@H](C)[C@@H](CN(C)S(=O)(=O)c2ccsc2)OCc2ccccc2-c2c(n(C)c3ccccc23)C1=O	.	.	.	/	.	.	/	/
C[C@H]1CN([C@@H](C)CO)C(=O)Cc2cc(NS(=O)(=O)c3cccs3)ccc2O[C@H]1CN(C)Cc1ccc(C(=O)Nc2ccccc2N)cc1	.	.	.	/	/	/	/	/
NC(=S)NN=Cc1nccc2c(N)cccc12	.	.	.	.	.	/	/	/
Cc1cccc(NC(=O)COc2coc(CN3CCc4ccccc4C3)cc2=O)c1	.	.	7.0	.	.	.	.	.
Cc1cccc(S(=O)(=O)N2C[C@H](O)COC[C@H]3O[C@H](CC(=O)Nc4ccccc4)CC[C@@H]32)c1	.	.	1.8	/	.	.	.	.
COc1cc(/C=N/NC(=O)c2cccc(C(=O)N/N=C/c3ccc(O)c(OC)c3)n2)ccc1O	.	.	.	.	.	.	/	/
Cc1ccc(S(=O)(=O)Nc2cccc(S(=O)(=O)Nc3ccccc3C(=O)O)c2)c(C)c1	.	.	1.4	.	.	.	.	.
CCOC(=O)CC1(CCc2ccccc2)Oc2ccccc2N1S(=O)(=O)c1ccc(C)cc1 (stereo not given)	.	.	.	/	.	/	/	/
COc1ccccc1NC(=O)N[C@H]1CC[C@H](CCn2cc(-c3ccccc3OC)nn2)O[C@H]1CO	.	.	1.7	/	.	.	.	.
O=C(Nc1ccc(NC(=O)c2cccs2)cc1)c1cccs1	.	.	.	.	.	.	/	/
Cc1cc2c(OCC(O)CNC(C)(C)C)cccc2[nH]1 (stereo not given)	/	/	/	.	/	.	/	/
CC(C)n1c(=O)c2ccccc2n1Cc1cn(-c2ccc(Cl)cc2)nn1	.	.	2.6	/	.	/	.	.
CCCn1c(CCC(=O)O)nc2cc(S(=O)(=O)N3CCCC3)ccc21	.	.	30	.	.	.	.	.
Cn1c(C(=O)NCCc2c[nH]c3ccccc23)cc2sccc21	.	.	1.6	.	.	.	.	.
SMILES	ERp5 block	MLL AF4-AF9 inh	FGF22 binding-1	PDI inh	FN deposit inh	ARNT-TACC3 inh	FGF22 binding-2	SYPRO no-protein
O=C(CNC(=O)c1ccc(S(=O)(=O)N2CCCC2)cc1)N/N=C/c1ccc(F)cc1	.	.	1.4	.	.	/	.	.
Cc1ccsc1C(=O)NNC(=O)c1ccc(NS(=O)(=O)c2cccs2)cc1	.	.	1.6	.	.	.	.	.
C[C@@H]1CN([C@@H](C)CO)S(=O)(=O)c2ccc(C#CCN(C)C)cc2O[C@H]1CN(C)Cc1ccccc1F	.	.	.	/	/	.	/	/
Cc1ccc(-c2c[n+](CC(=O)Nc3ccc(C)cc3C)c3n2CCC3)cc1	.	.	14	.	.	.	.	.
Nc1nc(O)c(Sc2ccccc2[N+](=O)[O-])c(=O)[nH]1	.	.	1.9	.	.	.	.	.
COC(=O)CN1C(=S)N(c2ccc(F)cc2)C(=O)C1CC(=O)Nc1ccccc1 (stereo not given)	.	.	1.6	.	.	.	.	.
CC1(C)CC(=O)C2=C(C1)OC1=C(C(=O)CC(C)(C)C1)C2c1ccc(O)c([N+](=O)[O-])c1	.	.	.	.	.	/	/	/
S=C1NC2(CCCCC2)NN1c1ccccc1	.	.	.	.	.	.	/	/
CCOC(=O)N1CCN(C(=O)CCCCCn2c(=S)[nH]c3ccsc3c2=O)CC1	.	.	1.4	.	.	.	.	.
CNCCOc1nc(N2CCOCC2)nc(C)c1[N+](=O)[O-]	.	.	.	.	.	/	/	/
C[C@@H]1CCCCO[C@@H](CN(C)Cc2ccccc2)[C@@H](C)CN([C@@H](C)CO)C(=O)c2cc(NC(=O)C3CCCCC3)ccc2O1	.	.	.	/	/	.	/	/
C[C@H](O)C#Cc1ccc2c(c1)O[C@H](CN(C)C(=O)Cc1ccccn1)[C@@H](C)CN([C@H](C)CO)S2(=O)=O	.	.	1.4	/	/	.	.	.
COc1ccccc1NS(=O)(=O)c1cc(C(=O)Nc2ccc(S(=O)(=O)Nc3onc(C)c3C)cc2)ccc1C	.	.	1.8	.	.	.	.	.
CC1(C(=O)O)CCN1C(=O)c1ccccc1F (stereo not given)	.	.	22	.	/	/	.	.
CCS(=O)(=O)N1CC(=O)N2[C@H](CO)[C@@H](c3ccc(-c4ccccc4F)cc3)[C@@H]2C1	.	.	1.3	/	/	/	.	.
